For three molecules, inhibition results are on record in ChEMBL document CHEMBL1781987, “Nobilamides A-H, long-acting transient receptor potential vanilloid-1 (TRPV1) antagonists from mollusk-associated bacteria” (J Med Chem, 2011).

Assay [1] has as its target Transient receptor potential cation channel subfamily V member 1 (Mus musculus) (UniProt Q704Y3). Briefly: Antagonist activity at TRPV1 channel in C57B1 mouse dorsal root ganglion cells assessed as inhibition of capsaicin-induced calcium flux at 125 uM after 3 hrs by fluorometric analysis in presence of 10 ug/ml translational inhibitor cycloheximide. It is filed as functional, tissue-based. For orientation: Calcium flux is commonly read through the fluorescence of an indicator in the cells.

Assay [2] shares this target. The assay can be described thus: Antagonist activity at TRPV1 channel in C57B1 mouse dorsal root ganglion cells assessed as inhibition of capsaicin-induced calcium flux at 125 uM after 3 hrs by fluorometric analysis. It is filed as functional, tissue-based.
For assay [3] the target is unchanged. Briefly: Antagonist activity at TRPV1 channel in C57B1 mouse dorsal root ganglion cells assessed as inhibition of capsaicin-induced calcium flux at 125 uM after 5 mins by fluorometric analysis in presence of at 25 mM of KCl. It is filed as functional, tissue-based. The method in brief:
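Mouse C57B1 cervical/lumbar DRG neurons, Fura-2 AM calcium imaging at 20–25°C, each neuron analysed separately. […] Final 25 or 100 mM KCl pulses check viability.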

For assay [4] the target is unchanged. The assay can be described thus: Antagonist activity at TRPV1 channel in C57B1 mouse dorsal root ganglion cells assessed as inhibition of capsaicin-induced calcium flux at 125 uM after 3 hrs by fluorometric analysis in presence of 5.6 ug/ml trafficking inhibitor brefeldin A. The class given is functional, tissue-based.
For assay [5] the target is unchanged. The assay can be described thus: Antagonist activity at TRPV1 channel in C57B1 mouse dorsal root ganglion cells assessed as inhibition of capsaicin-induced calcium flux at 125 uM after 3 hrs by fluorometric analysis in presence of 6.3 ug/ml transcriptional inhibitor actinomycin D. It is filed as functional, tissue-based.
The test system of assay [6] is Transient receptor potential cation channel subfamily V member 1 (Homo sapiens), Q8NER1 [C578A]. The assay can be described thus: Antagonist activity at human TRPV1 C578A mutant expressed in HEK293 cell assessed as inhibition of capsaicin-induced calcium flux at 375 uM for 30 mins before capsaicin challenge measured after 48 hrs by fluorometric analysis. The class given is functional, cell-based. In short, it runs like this:
(§1)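 HEK-293 cells on gelatin-coated plates transiently transfected with human TRPV1 mutant plasmid (200 ng/well, lipofection 4 h), then grown 48 h. Fluo-4 loaded at 37°C. […] Fluorescence read 1 min; initial rate (ΔF/sec) and ΔFmax compared with capsaicin-only control.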

For assay [7], the target named is T1, Transient receptor potential cation channel subfamily V member 1 (Homo sapiens, UniProt Q8NER1). To be noted: HEK293, 375 uM.
T1 sequence (Q8NER1 whole entry): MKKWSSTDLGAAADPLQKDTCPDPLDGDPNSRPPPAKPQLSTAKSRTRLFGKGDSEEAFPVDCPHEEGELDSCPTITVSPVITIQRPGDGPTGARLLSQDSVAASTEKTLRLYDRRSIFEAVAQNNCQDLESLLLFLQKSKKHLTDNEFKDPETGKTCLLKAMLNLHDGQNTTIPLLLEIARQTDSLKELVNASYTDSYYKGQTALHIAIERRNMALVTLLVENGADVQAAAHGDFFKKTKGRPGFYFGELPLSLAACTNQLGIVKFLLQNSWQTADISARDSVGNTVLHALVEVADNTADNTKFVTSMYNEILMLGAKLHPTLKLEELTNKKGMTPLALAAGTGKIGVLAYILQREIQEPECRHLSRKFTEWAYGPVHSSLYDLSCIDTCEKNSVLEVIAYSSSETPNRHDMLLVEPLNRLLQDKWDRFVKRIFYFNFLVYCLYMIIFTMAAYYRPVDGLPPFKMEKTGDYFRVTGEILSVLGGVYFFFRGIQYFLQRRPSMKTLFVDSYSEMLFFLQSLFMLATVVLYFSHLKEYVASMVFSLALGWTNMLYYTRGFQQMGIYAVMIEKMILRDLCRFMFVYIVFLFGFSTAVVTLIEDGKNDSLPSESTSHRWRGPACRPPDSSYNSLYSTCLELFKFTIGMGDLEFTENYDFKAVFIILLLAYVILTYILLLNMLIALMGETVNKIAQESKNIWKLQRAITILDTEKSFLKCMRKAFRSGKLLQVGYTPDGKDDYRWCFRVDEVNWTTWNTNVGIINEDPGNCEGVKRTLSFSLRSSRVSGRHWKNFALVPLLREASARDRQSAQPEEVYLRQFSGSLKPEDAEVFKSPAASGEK
Assay [8] has as its system Transient receptor potential cation channel subfamily V member 1 (Homo sapiens), Q8NER1 [E649A]. Briefly: Antagonist activity at human TRPV1 E649A mutant expressed in HEK293 cell assessed as inhibition of capsaicin-induced calcium flux at 375 uM for 30 mins before capsaicin challenge measured after 48 hrs by fluorometric analysis. It is filed as functional, cell-based. In short, it runs like this: as §1

Assay [9] concerns the target T1, Transient receptor potential cation channel subfamily V member 1. To be noted: HEK293, 375 uM. The source holds these as a separate data set.
Assay [10] concerns Transient receptor potential cation channel subfamily V member 1 (Homo sapiens), Q8NER1 [E600V]. Briefly: Antagonist activity at human TRPV1 E600V mutant expressed in HEK293 cell assessed as inhibition of capsaicin-induced calcium flux at 375 uM for 30 mins before capsaicin challenge measured after 48 hrs by fluorometric analysis. It is filed as functional, cell-based. In short, it runs like this: as §1
Chain of Transient receptor potential cation channel subfamily V member 1 (Homo sapiens), Q8NER1 [E600V] (Q8NER1 whole entry E600V): as the sequence (Q8NER1 whole entry) above, with E600V counted along it

The test system of assay [11] is Transient receptor potential cation channel subfamily V member 1 (Homo sapiens), Q8NER1 [C621A]. Briefly: Antagonist activity at human TRPV1 C621A mutant expressed in HEK293 cell assessed as inhibition of capsaicin-induced calcium flux at 375 uM for 30 mins before capsaicin challenge measured after 48 hrs by fluorometric analysis. The class given is functional, cell-based. In short, it runs like this:
as §1

The target of assay [12] is T1, Transient receptor potential cation channel subfamily V member 1. The following applies: HEK293, 375 uM. This is another data set of the same source.
The target is the same in assay [13]. The assay can be described thus: Antagonist activity at human TRPV1 expressed in human BEAS-2B cells assessed as inhibition of capsaicin-induced calcium flux at 25 to 1000 uM preincubated for 30 mins before 2.5 uM capsaicin challenge measured after 1 min by fluorometric analysis. It is filed as functional, cell-based. The method in brief:
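Human TRPV1-expressing BEAS-2B cells loaded with Fluo-4 (1 h, ~22°C, dark), then washed into LHC-9 with 1 mM probenecid and Trypan Red containing compound. […] Ca2+ signal tracked 1 min; initial rate and ΔFmax relative to capsaicin-only cells.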

For assay [14], the system named is Transient receptor potential cation channel subfamily V member 1 (Homo sapiens), Q8NER1 [N604A]. Briefly: Antagonist activity at human TRPV1 N604A mutant expressed in HEK293 cell assessed as inhibition of capsaicin-induced calcium flux at 375 uM for 30 mins before capsaicin challenge measured after 48 hrs by fluorometric analysis. It is filed as functional, cell-based. The method in brief:
as §1

The target of assay [15] is T1, Transient receptor potential cation channel subfamily V member 1. The assay can be described thus: Antagonist activity at human TRPV1 expressed in human BEAS-2B cells assessed as inhibition of capsaicin-induced calcium flux at 25 to 1000 uM co-treated with 2.5 uM capsaicin measured after 30 mins by fluorometric analysis. It is filed as functional, cell-based. In short, it runs like this: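 BEAS-2B cells stably overexpressing human TRPV1, grown to confluence in LHC-9. Loaded 1 h at ~22°C in the dark with Fluo-4 reagent, then washed into LHC-9 with 1 mM probenecid and Trypan Red. […] Fluorescence followed 1 min; rate and ΔFmax versus capsaicin-only control.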

In assay [16] the test system is Transient receptor potential cation channel subfamily V member 1 (Homo sapiens), Q8NER1 [F660A]. Briefly: Antagonist activity at human TRPV1 F660A mutant expressed in HEK293 cell assessed as inhibition of capsaicin-induced calcium flux at 375 uM for 30 mins before capsaicin challenge measured after 48 hrs by fluorometric analysis. The class given is functional, cell-based. In short, it runs like this: as §1
Chain of Transient receptor potential cation channel subfamily V member 1 (Homo sapiens), Q8NER1 [F660A] (Q8NER1 whole entry F660A): as the sequence (Q8NER1 whole entry) above, with F660A counted along it

Calls of active or inactive are those of the source. The rule behind the calls is not given here. Bridge positions count the residues as written; N and C are the ends. Square brackets hold non-standard residues; d marks the D form. Peptide text beside a SMILES is read from it. * marks the point of attachment. d(aThr) = C[C@@H](O)[C@@H](N)C(=O)O; Dhb = C/C=C(\N)C(=O)O; Propionyl = CCC(=O)*

Chain of Transient receptor potential cation channel subfamily V member 1 (Mus musculus) (Q704Y3 whole entry): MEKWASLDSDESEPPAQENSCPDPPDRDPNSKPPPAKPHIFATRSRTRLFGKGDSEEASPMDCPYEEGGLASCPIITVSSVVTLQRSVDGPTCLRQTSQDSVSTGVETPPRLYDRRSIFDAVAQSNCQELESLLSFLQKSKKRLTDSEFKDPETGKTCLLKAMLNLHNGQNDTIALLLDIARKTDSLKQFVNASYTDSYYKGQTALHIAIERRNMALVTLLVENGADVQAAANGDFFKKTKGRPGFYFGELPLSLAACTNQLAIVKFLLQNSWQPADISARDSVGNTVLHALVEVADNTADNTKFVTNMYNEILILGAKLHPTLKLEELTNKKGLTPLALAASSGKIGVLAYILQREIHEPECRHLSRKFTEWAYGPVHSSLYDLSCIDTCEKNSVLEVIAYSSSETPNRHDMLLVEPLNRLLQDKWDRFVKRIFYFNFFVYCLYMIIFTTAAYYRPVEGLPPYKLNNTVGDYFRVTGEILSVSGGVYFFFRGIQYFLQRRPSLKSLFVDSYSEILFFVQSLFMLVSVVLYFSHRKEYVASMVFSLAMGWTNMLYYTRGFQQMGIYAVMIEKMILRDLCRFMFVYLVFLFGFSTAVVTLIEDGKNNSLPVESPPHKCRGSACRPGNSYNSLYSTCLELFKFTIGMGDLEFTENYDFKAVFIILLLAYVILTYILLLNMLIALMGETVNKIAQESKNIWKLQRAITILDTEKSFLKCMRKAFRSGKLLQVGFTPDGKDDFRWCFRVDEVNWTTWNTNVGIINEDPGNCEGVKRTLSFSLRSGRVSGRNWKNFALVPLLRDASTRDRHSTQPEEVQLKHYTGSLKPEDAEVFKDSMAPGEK
Chain of Transient receptor potential cation channel subfamily V member 1 (Homo sapiens), Q8NER1 [N604A] (Q8NER1 whole entry N604A): as the sequence (Q8NER1 whole entry) above, with N604A counted along it
Chain of Transient receptor potential cation channel subfamily V member 1 (Homo sapiens), Q8NER1 [C621A] (Q8NER1 whole entry C621A): as the sequence (Q8NER1 whole entry) above, with C621A counted along it
Chain of Transient receptor potential cation channel subfamily V member 1 (Homo sapiens), Q8NER1 [C578A] (Q8NER1 whole entry C578A): as the sequence (Q8NER1 whole entry) above, with C578A counted along it
Chain of Transient receptor potential cation channel subfamily V member 1 (Homo sapiens), Q8NER1 [E649A] (Q8NER1 whole entry E649A): as the sequence (Q8NER1 whole entry) above, with E649A counted along it

For the molecule `C/C=C(\NC(=O)[C@H](C)NC(=O)[C@@H](NC(=O)[C@H](NC(=O)[C@H](Cc1ccccc1)NC(=O)[C@@H](CC(C)C)NC(=O)[C@@H](Cc1ccccc1)NC(C)=O)[C@@H](C)O)C(C)C)C(=O)O` (Ac-[dF][dL]F[d(aThr)]VA[Dhb]-OH), the inhibition entry in assay [1], in assay [2], in [4] and in [5] was “inactive” in each case. In addition, the inhibition result in [3] was “Active”.
On to `C/C=C(\NC(=O)[C@H](C)NC(=O)[C@@H](NC(=O)[C@H](NC(=O)[C@H](Cc1ccccc1)NC(=O)[C@@H](CC(C)C)NC(=O)[C@@H](Cc1ccccc1)NC(=O)CC)[C@@H](C)O)C(C)C)C(=O)O` (Propionyl-[dF][dL]F[d(aThr)]VA[Dhb]-OH), for which the inhibition result in [6], in assay [7], in assay [11] and in assay [16] was “inactive” each time. The inhibition entry in [8], in assay [9], in assay [10], in assay [12], in assay [13] and in [14] was “Active” each time. Also, the inhibition result in [15] is “Active”.
Take `C/C=C1\NC(=O)[C@H](C)NC(=O)[C@H](C(C)C)NC(=O)[C@H](NC(=O)[C@H](Cc2ccccc2)NC(=O)[C@@H](CC(C)C)NC(=O)[C@@H](Cc2ccccc2)NC(=O)CC)[C@@H](C)OC1=O` (Propionyl-[dF][dL]F[d(aThr)]VA[Dhb]; ester 4-C): the inhibition result in assay [6], in [11] and in assay [16] was “inactive” throughout. Further, the inhibition result in assay [8], in assay [10], in [13], in assay [14] and in assay [15] was “Active” throughout.
